Test results published in ChEMBL document CHEMBL3108692, “Potent Targeting of the STAT3 Protein in Brain Cancer Stem Cells: A Promising Route for Treating Glioblastoma” (ACS Med Chem Lett, 2013).
Calls of active or inactive are those of the source. The rule behind the calls is not given here.

Columns and labels:
[1] = target: Epidermal growth factor receptor (Homo sapiens) (UniProt P00533); assay: Inhibition of EGFR in human 147EF cells after 6 hrs by Western blotting analysis; type: cell-based
Homo sapiens [2] = species: Homo sapiens; assay: Inhibition of AKT phosphorylation in human 147EF cells at 0.1 to 1 uM after 3 hrs by Western blotting analysis; type: cell-based
[3] = Cytotoxicity against human 73EF cells assessed as cell viability after 3 days by Alamar Blue assay; conditions: 72 h
[4] = target: Proto-oncogene tyrosine-protein kinase Src (Homo sapiens) (UniProt P12931); assay: Inhibition of c-Src (unknown origin) at 5 uM after 120 mins relative to control
Sequence of Proto-oncogene tyrosine-protein kinase Src (Homo sapiens) (P12931 2-536 limits assumed): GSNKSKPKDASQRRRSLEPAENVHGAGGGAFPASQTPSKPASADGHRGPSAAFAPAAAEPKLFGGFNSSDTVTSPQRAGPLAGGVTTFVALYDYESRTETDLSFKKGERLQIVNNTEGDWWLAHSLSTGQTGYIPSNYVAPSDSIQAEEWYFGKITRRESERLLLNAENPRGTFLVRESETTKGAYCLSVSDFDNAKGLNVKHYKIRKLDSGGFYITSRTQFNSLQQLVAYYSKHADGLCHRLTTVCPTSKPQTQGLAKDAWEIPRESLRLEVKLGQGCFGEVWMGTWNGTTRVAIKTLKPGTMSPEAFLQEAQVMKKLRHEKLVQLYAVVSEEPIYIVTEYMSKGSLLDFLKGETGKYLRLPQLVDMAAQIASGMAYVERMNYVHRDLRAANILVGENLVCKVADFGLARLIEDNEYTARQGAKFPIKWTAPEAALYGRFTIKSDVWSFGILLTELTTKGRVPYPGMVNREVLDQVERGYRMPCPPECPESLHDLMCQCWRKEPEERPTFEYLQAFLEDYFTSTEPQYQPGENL

[5] = Cytotoxicity against HF2006 cells assessed as cell viability at 5 uM after 3 days by Alamar Blue assay; type: cell-based; conditions: human, 72 h
Summary of the method: (§1)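 Normal human fetal astrocytes (healthy, non-tumor cells) were exposed to compounds at concentrations up to 5 μM, with viability as the cytotoxicity read-out.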

[6] = target: Tyrosine-protein kinase JAK1 (Homo sapiens) (UniProt P23458); assay: Inhibition of JAK1 (unknown origin) SH2 domain expressed in HEK293 cells at 500 nM preincubated for 1 hr followed by compound washout measured after 30 mins by qPCR analysis; type: cell-based
Sequence of Tyrosine-protein kinase JAK1 (Homo sapiens) (P23458 whole entry, the tested form may be a part): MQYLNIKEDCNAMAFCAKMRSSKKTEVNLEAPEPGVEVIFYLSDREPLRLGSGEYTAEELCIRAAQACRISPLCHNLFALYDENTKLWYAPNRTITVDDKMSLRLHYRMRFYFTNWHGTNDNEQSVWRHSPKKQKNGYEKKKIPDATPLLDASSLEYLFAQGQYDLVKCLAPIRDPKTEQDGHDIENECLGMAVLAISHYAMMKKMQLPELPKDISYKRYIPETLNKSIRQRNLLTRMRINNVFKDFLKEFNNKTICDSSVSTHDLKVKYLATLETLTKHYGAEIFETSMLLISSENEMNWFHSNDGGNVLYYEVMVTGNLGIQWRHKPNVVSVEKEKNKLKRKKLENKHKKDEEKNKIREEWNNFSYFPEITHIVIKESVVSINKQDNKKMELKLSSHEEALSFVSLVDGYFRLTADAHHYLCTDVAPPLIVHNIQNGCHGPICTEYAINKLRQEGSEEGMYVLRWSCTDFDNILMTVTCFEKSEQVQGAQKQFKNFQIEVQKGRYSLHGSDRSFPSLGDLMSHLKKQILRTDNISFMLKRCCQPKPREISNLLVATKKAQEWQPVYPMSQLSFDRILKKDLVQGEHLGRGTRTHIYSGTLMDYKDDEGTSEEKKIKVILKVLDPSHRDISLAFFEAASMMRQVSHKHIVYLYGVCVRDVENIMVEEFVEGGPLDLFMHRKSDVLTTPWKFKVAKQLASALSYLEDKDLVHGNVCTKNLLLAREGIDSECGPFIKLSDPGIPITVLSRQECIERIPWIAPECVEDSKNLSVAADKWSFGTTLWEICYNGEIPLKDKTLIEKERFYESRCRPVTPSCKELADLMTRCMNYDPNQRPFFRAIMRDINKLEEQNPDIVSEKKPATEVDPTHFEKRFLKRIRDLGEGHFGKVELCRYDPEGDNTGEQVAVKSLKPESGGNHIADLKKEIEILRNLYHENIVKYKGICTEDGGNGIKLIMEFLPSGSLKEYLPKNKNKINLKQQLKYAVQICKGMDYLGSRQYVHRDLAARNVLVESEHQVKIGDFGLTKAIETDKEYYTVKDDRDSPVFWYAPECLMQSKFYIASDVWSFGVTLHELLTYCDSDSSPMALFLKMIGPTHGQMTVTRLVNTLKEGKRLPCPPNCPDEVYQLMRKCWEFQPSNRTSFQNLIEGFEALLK

[7] = target: Tyrosine-protein kinase Fes/Fps (Homo sapiens) (UniProt P07332); assay: Inhibition of FES (unknown origin) SH3 domain expressed in HEK293 cells at 500 nM preincubated for 1 hr followed by compound washout measured after 30 mins by qPCR analysis; type: cell-based
[8] = Cytotoxicity against human 67EF cells assessed as cell viability after 3 days by Alamar Blue assay; conditions: 72 h
[9] = target: T1, Signal transducer and activator of transcription 5A (Homo sapiens, UniProt P42229); assay: Binding affinity to His-tagged STAT5 (unknown origin) by SPR spectroscopic analysis
T1 sequence (P42229 whole entry): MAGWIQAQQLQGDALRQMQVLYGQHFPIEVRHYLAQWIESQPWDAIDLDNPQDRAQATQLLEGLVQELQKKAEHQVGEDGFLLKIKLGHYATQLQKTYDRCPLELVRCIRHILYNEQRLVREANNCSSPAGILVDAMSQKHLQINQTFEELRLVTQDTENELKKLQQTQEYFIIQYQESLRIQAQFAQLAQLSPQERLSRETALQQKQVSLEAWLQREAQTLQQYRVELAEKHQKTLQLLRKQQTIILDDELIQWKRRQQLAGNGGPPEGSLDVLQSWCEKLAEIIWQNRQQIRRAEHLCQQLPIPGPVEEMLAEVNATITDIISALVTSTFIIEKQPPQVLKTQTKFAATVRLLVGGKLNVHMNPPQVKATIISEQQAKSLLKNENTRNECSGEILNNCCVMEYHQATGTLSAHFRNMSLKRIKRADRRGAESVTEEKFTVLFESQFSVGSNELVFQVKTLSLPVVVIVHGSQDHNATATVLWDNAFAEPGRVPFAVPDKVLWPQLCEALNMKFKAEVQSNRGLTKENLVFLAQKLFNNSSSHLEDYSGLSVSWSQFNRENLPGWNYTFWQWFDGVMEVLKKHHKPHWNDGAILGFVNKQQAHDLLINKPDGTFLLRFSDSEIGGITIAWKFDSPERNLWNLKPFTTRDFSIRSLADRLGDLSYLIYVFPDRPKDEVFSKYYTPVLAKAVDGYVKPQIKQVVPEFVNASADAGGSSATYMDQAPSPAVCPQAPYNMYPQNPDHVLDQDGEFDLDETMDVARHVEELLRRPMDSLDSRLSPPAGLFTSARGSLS
Summary of the method: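 SPR binding to STAT3 and STAT5 proteins was run at several analyte concentrations: 5.000, 1.667, 0.556 and 0.185 μM.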

[10] = target: T2, Signal transducer and activator of transcription 3 (Homo sapiens, UniProt P40763); assay: Inhibition of STAT3 phosphorylation at Y705 in human 73M cells at 1 uM; type: cell-based
T2 sequence (P40763 whole entry): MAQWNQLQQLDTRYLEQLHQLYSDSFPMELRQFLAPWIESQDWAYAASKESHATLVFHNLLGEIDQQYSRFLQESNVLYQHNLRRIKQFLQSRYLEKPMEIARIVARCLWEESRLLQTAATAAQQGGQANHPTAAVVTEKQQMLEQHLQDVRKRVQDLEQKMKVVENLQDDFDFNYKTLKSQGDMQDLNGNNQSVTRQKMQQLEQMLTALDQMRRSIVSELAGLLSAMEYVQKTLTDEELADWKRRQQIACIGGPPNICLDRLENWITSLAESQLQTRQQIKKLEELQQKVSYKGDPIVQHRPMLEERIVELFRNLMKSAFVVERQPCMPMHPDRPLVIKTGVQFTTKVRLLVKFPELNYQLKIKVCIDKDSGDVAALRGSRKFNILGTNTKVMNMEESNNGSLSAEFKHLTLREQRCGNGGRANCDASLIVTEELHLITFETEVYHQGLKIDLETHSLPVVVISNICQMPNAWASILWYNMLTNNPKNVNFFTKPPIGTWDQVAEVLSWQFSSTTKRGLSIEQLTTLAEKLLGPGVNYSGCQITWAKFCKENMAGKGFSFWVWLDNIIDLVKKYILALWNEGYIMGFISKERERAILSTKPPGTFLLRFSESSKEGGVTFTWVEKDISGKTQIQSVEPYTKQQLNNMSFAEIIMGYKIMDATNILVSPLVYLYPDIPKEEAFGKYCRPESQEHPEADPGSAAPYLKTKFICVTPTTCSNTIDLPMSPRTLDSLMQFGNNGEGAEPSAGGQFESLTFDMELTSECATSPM
Summary of the method: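 Human 73M glioblastoma brain tumour stem cells were exposed to the inhibitor alongside the JAK2 inhibitor reference WP1066. Activated STAT3 was then read out by Western blot for STAT3 phosphorylated at Y705.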

[11] = Cytotoxicity against human 30M cells assessed as cell viability after 3 days by Alamar Blue assay; conditions: 72 h
Homo sapiens [12] = species: Homo sapiens; assay: Inhibition of AKT in human 147EF cells after 6 hrs by Western blotting analysis; type: cell-based
[13] = target: Tyrosine-protein kinase JAK2 (Homo sapiens) (UniProt O60674); assay: Inhibition of JAK2 (unknown origin) SH2 domain expressed in HEK293 cells at 500 nM preincubated for 1 hr followed by compound washout measured after 30 mins by qPCR analysis; type: cell-based
Sequence of Tyrosine-protein kinase JAK2 (Homo sapiens) (O60674 whole entry, the tested form may be a part): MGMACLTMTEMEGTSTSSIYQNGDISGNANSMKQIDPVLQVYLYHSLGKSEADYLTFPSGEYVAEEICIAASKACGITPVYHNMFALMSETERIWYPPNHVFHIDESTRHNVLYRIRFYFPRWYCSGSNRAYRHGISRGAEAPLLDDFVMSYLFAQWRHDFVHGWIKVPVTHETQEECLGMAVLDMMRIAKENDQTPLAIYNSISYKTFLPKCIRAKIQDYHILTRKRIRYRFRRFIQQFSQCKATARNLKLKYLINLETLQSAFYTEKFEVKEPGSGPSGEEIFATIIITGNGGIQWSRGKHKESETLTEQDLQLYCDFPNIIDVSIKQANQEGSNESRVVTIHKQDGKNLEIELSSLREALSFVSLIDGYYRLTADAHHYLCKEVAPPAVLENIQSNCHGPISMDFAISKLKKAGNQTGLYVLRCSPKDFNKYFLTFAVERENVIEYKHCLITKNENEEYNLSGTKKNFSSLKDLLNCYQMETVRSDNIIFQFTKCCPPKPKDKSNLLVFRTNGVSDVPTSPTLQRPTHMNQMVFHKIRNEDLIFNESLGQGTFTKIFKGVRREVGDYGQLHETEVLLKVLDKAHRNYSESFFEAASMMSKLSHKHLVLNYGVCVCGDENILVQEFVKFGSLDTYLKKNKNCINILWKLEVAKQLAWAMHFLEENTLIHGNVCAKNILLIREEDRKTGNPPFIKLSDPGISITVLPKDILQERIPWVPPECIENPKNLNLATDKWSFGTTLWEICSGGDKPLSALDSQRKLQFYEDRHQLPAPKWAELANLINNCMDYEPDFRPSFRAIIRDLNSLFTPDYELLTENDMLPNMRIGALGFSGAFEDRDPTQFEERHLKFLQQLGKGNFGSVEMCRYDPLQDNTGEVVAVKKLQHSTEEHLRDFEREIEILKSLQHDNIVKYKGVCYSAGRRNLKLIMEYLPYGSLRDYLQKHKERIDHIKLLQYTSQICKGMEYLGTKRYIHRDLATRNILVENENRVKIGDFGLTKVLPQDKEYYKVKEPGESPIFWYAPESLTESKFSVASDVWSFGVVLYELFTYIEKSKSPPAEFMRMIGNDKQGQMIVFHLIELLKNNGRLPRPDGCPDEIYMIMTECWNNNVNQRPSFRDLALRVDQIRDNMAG

[14] = target: T2, Signal transducer and activator of transcription 3; assay: Inhibition of STAT3 phosphorylation at Y705 in human 147EF cells at 0.1 to 1 uM after 3 hrs by Western blotting analysis; type: cell-based
[15] = target: Tyrosine-protein kinase JAK2 (Homo sapiens) (UniProt O60674); assay: Inhibition of JAK2 (unknown origin) at 5 uM after 120 mins relative to control
[16] = target: RAC-alpha serine/threonine-protein kinase (Homo sapiens) (UniProt P31749); assay: Inhibition of AKT1 (unknown origin) at 5 uM after 120 mins
[17] = Cytotoxicity against human 73M cells assessed as cell viability after 8 days by Alamar Blue assay; type: functional, cell-based; conditions: 192 h
Homo sapiens [18] = species: Homo sapiens; assay: Inhibition of MAPK in human 147EF cells after 6 hrs by Western blotting analysis; type: cell-based
[19] = target: Proto-oncogene tyrosine-protein kinase Src (Homo sapiens) (UniProt P12931); assay: Inhibition of Src in human 147EF cells after 6 hrs by Western blotting analysis; type: cell-based
cells = conditions: Homo sapiens, 72 h
BT73 [20] = assay: Antitumor activity against human BT73 cells xenografted in NOD-SCID mouse assessed as decrease in tumor size at 10 mg/kg, ip administered as 4 days on/3 days off schedule measured 2 hrs post last dose by hematoxylin/eosin staining; type: functional, organism-based; parameters: dose 10 mg/kg
Summary of the method: (§2)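 Mice were NOD-SCID with orthotopic BT73 human glioma xenografts. Starting on day 7, they received 10 intraperitoneal doses of 10 mg/kg or vehicle on a 4 days on/3 days off schedule. Animals were killed 2 h after the last dose and brain tumors excised. Read-outs were hematoxylin/eosin staining for tumor cellularity and immunohistochemistry for pSTAT3, Ki67 (proliferation) and TUNEL (apoptosis).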

Mus musculus = assay: In vivo inhibition of STAT3 phosphorylation in tumor of NOD-SCID mouse xenografted with human BT73 cells at 10 mg/kg, ip administered as 4 days on/3 days off schedule measured 2 hrs post last dose; type: functional, organism-based; parameters: dose 10 mg/kg; summary of the method: as §2
[21] = Cytotoxicity against HF2003 cells assessed as cell viability at 5 uM after 3 days by Alamar Blue assay; type: cell-based; conditions: human, 72 h; summary of the method: as §1
BT73 [22] = assay: Antitumor activity against human BT73 cells xenografted in NOD-SCID mouse assessed as tumor growth inhibition by measuring downregulation of Ki67 protein expression at 10 mg/kg, ip administered as 4 days on/3 days off schedule measured 2 hrs post last dose; type: functional, organism-based; parameters: dose 10 mg/kg; summary of the method: as §2
Homo sapiens [23] = species: Homo sapiens; assay: Induction of apoptosis in human 147EF cells assessed as PARP cleavage at 0.1 to 1 uM after 3 hrs by Western blotting analysis; type: functional, cell-based
[24] = target: Platelet-derived growth factor receptor beta (Homo sapiens) (UniProt P09619); assay: Inhibition of PDGFRB (unknown origin) expressed in HEK293 cells at 500 nM preincubated for 1 hr followed by compound washout measured after 30 mins by qPCR analysis relative to control; type: cell-based
Sequence of Platelet-derived growth factor receptor beta (Homo sapiens) (P09619 whole entry, the tested form may be a part): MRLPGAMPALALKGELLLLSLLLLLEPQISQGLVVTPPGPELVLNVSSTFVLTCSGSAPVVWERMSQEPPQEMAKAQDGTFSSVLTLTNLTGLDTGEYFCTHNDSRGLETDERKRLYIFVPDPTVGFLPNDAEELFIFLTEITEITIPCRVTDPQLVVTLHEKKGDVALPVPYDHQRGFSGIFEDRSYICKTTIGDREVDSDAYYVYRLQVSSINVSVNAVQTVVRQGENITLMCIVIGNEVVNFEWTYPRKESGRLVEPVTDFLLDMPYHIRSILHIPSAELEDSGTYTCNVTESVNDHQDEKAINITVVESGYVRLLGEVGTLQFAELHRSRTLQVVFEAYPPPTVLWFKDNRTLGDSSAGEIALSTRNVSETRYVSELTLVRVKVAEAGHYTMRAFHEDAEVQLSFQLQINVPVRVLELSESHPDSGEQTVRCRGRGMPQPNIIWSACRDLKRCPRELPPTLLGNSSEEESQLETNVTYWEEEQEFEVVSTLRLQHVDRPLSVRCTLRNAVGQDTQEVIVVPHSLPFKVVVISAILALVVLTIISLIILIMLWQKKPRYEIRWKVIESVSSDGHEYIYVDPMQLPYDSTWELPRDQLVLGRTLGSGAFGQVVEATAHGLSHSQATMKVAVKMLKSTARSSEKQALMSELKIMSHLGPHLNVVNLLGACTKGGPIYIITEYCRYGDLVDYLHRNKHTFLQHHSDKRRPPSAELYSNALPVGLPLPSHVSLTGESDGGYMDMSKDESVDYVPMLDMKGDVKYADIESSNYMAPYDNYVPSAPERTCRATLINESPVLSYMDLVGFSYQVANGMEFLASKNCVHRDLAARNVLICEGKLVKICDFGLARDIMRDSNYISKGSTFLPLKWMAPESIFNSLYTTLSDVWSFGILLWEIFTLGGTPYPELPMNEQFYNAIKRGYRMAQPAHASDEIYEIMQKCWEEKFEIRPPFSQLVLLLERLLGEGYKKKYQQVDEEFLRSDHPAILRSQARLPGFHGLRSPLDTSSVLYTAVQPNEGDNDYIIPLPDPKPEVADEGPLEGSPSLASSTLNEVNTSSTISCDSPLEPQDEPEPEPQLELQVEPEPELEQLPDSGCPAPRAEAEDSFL

[25] = Cytotoxicity against human 30M cells assessed as cell viability after 8 days by Alamar Blue assay; type: functional, cell-based; conditions: 192 h
[26] = target: Tyrosine-protein kinase Fyn (Homo sapiens) (UniProt P06241); assay: Inhibition of FYN (unknown origin) SH3 domain expressed in HEK293 cells at 500 nM preincubated for 1 hr followed by compound washout measured after 30 mins by qPCR analysis; type: cell-based
BT73 [27] = assay: Antitumor activity against human BT73 cells xenografted in NOD-SCID mouse assessed as induction of apoptosis in tumor at 10 mg/kg, ip administered as 4 days on/3 days off schedule measured 2 hrs post last dose by TUNEL assay; type: functional, organism-based; parameters: dose 10 mg/kg; summary of the method: as §2
[28] = Cytotoxicity against human 84EF cells assessed as cell viability after 3 days by Alamar Blue assay; conditions: 72 h
[29] = target: Tyrosine-protein kinase JAK1 (Homo sapiens) (UniProt P23458); assay: Inhibition of JAK1 (unknown origin) at 5 uM after 120 mins
[30] = Cytotoxicity against human 25EF cells assessed as cell viability after 3 days by Alamar Blue assay; conditions: 72 h
[31] = target: Mitogen-activated protein kinase 3 (Homo sapiens) (UniProt P27361); assay: Inhibition of ERK1 (unknown origin) at 5 uM after 120 mins
Sequence of Mitogen-activated protein kinase 3 (Homo sapiens) (P27361 whole entry): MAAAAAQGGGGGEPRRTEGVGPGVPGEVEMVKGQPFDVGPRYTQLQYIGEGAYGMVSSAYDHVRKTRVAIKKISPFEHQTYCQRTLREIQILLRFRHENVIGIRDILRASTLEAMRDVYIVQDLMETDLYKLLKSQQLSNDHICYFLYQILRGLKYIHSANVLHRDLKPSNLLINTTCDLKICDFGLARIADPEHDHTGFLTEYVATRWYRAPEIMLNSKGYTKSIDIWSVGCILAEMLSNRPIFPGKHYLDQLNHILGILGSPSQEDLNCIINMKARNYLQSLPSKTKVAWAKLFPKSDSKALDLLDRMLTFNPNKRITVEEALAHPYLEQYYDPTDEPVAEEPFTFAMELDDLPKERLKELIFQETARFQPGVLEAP

[32] = target: Tyrosine-protein kinase JAK2 (Homo sapiens) (UniProt O60674); assay: Inhibition of JAK2 in human 147EF cells after 6 hrs by Western blotting analysis; type: cell-based
[33] = target: Platelet-derived growth factor receptor beta (Homo sapiens) (UniProt P09619); assay: Inhibition of PDGFRB (unknown origin) at 10 uM by enzymatic assay
[34] = target: Tyrosine-protein kinase Fer (Homo sapiens) (UniProt P16591); assay: Inhibition of FER (unknown origin) SH3 domain expressed in HEK293 cells at 500 nM preincubated for 1 hr followed by compound washout measured after 30 mins by qPCR analysis; type: cell-based

CN(CC(=O)N(Cc1ccc(C2CCCCC2)cc1)c1ccc(C(=O)O)cc1)S(=O)(=O)c1c(F)c(F)c(F)c(F)c1F
inhibition [1]: inactive | inhibition (Homo sapiens [2]): Active | IC50 [3]: 162 nM | inhibition [4]: 50% | Activity [5]: Non-toxic | inhibition [6]: inactive | inhibition [7]: inactive | IC50 [8]: 106 nM | Kd [9]: 464 nM | inhibition [10]: Active | IC50 [11]: 100 nM | inhibition (Homo sapiens [12]): inactive | inhibition [13]: inactive | inhibition [14]: Active | inhibition [15]: 50% | inhibition [16]: inactive | IC50 [17]: 1030 nM | inhibition (Homo sapiens [18]): inactive | inhibition [19]: inactive | IC50 (cells): 66 nM | Activity (BT73 [20]): Active | inhibition (Mus musculus): Active | Activity [21]: Non-toxic | TGI (BT73 [22]): Active | Activity (Homo sapiens [23]): Active | inhibition [24]: 35% | IC50 [25]: 430 nM | inhibition [26]: inactive | Activity (BT73 [27]): Active | IC50 [28]: 102 nM | inhibition [29]: inactive | IC50 [30]: 234 nM | inhibition [31]: inactive | inhibition [32]: inactive | inhibition [33]: inactive | inhibition [34]: inactive
